The term IC50 denotes the point on the concentration scale where inhibition reaches its midpoint. Read a high IC50 as weaker potency.

Some results are limits rather than exact numbers.

This assay deals with Trypanosoma cruzi. Kind of assay: Inhibitory concentration against Trypanosoma cruzi (epimastigotes). Format: functional, organism-based. In a few lines:
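T. cruzi epimastigotes (Y strain) grown at 28 °C in brain-heart infusion (37 g/L) medium with hemin chlorohydrate (20 mg/L) and 10% newborn calf serum. Initial inoculum 2-3 × 10^6 cells/mL, counted in a Neubauer chamber. Each drug tested at four concentrations with a drug-free control per group. Growth read as absorbance at 600 nm against medium blank. Percent inhibition taken from the start-to-end absorbance change relative to control.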
`COc1ccc(OCCOC2CCCCO2)cc1` (stereo not given) returned an IC50 of 218 µM.
`CC(C)=CCC/C(C)=C/CC/C(C)=C/COC1CCCCO1` (stereo not given): it took 78 µM to reach half-maximal inhibition (IC50).
As for `c1ccc(Oc2ccc(OCCOC3CCCCO3)cc2)cc1` (stereo not given), inhibition was half-maximal at 138 µM (IC50).
Take `CCNC(=O)OCC(O)COc1ccc(Oc2ccccc2)cc1` (stereo not given): the IC50 is 233 µM.
With `C=COC(=O)OC(C)COc1ccc(Oc2ccccc2)cc1` (stereo not given), the half-inhibitory concentration (IC50) is greater than 240 µM.
For the molecule `C=COC(=O)OCCCOc1ccc(Oc2ccccc2)cc1`, the IC50 came out at 260 µM.
As to `OC(c1ccccc1)c1ccc(OCCOC2CCCCO2)cc1` (stereo not given), the IC50 was greater than 500 µM.
Molecule `CCSC(=O)OC/C=C(\C)CC/C=C(\C)CCC1OC1(C)C` (stereo not given) had a half-maximal inhibitory concentration (IC50) of 210 µM.
In turn, `COc1ccc(OCCO)cc1` gave a half-maximal inhibitory concentration (IC50) greater than 500 µM.
The same measure for `CCNC(=O)OCCOc1ccc(OC)cc1`: greater than 300 µM; for `C=CCOc1ccc(C(=O)c2ccccc2)cc1`: 129 µM.
`CCNC(=O)OCCOc1ccc(C(=O)c2ccccc2)cc1`: the half-inhibitory concentration (IC50) was greater than 300 µM.
For the molecule `CCNC(=O)OC/C=C(\C)CC/C=C(\C)CCC=C(C)C`, the IC50 is 147 µM.
In turn, `OCC(O)COc1ccc(Oc2ccccc2)cc1` (stereo not given) gave a half-inhibitory concentration (IC50) of 270 µM.
`COc1ccc(OCCCOC2CCCCO2)cc1` (stereo not given) returned an IC50 greater than 300 µM.
`CCNC(=O)OC/C=C(\C)CCC=C(C)C` registered an IC50 of 176 µM.
As to `O=C(c1ccccc1)c1ccc(OCCO)cc1`, the IC50 is greater than 400 µM.
As to `C=COC(=O)OC/C=C(\C)CC/C=C(\C)CCC=C(C)C`, the half-maximal inhibitory concentration (IC50) is greater than 500 µM.
`OC(COc1ccc(Oc2ccccc2)cc1)COC1CCCCO1` (stereo not given) showed a half-inhibitory concentration (IC50) of 142 µM.
`CC(C)=CCC/C(C)=C/COC1CCCCO1` (stereo not given) returned a 50% inhibitory concentration (IC50) of 68 µM.
Consider `O=C(c1ccccc1)c1ccc(OCCOC2CCCCO2)cc1` (stereo not given), for which the IC50 was 268 µM.
The figure for `CCNC(=O)OC(C)COc1ccc(OC)cc1` (stereo not given) is greater than 350 µM.
The molecule `COc1ccc(OCC(C)O)cc1` (stereo not given) showed an IC50 greater than 500 µM.
`CCNC(=O)OCCCOc1ccc(OC)cc1` gave an IC50 greater than 350 µM.
As for `C=CCOc1ccc(OC)cc1` [1-allyloxy-4-methoxybenzene], the IC50 turned out to be 209 µM.

Source of the values: ChEMBL document CHEMBL1130423, “Design, synthesis, and biological evaluation of new growth inhibitors of Trypanosoma cruzi (epimastigotes)” (J Med Chem, 1997).
